The test system of one series is L929. The series is described as follows: Mean phosphorylation rate of 10 uM compound by recombinant human thymidine kinase 1 (cytosolic) expressing wild type L929 tumor cells. Format: functional. The essentials:
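Purified recombinant human TK1 (50 ng) with 10 µM substrate, final DMSO 1%, 100 µM ATP spiked with 0.03 µM [γ-32P]-ATP, in 50 mM Tris-HCl pH 7.6, 5 mM MgCl2, 125 mM KCl, 10 mM DTT, 0.5 mg/mL BSA. Run at 37 °C for 20 min, then 95 °C for 2 min. Products separated by PEI-cellulose TLC and read by phosphorimager. Rate expressed relative to thymidine, using one enzyme batch.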

The nature of series [1]: Mean retention time in reversed phase HPLC (RP-18). Format: ADME.

With “3-[2-(7-Amino-closo-m-carboran-1-yl)-ethan-1-yl]thymidine”, the Phosphorylation rate in the series on L929 (Mus musculus) was found to be 71.9%.
The same measure, in the same setting: in the case of “3-[2-(7-Amino-closo-m-carboran-1-yl)ethoxyethyl]thymidine” it was 48.4%; in that of “3-[2-(7-Ammonium-nido-m-carboran-1-yl)ethan-1-yl]-thymidine”, 89.4%.
“3-[2-(7-Ammonium-nido-m-carboran-1-yl)ethoxyethyl]-thymidine”: the Phosphorylation rate in the series on L929 (Mus musculus) turned out to be 75.1%.
On the same count and under the same terms, in the case of “3-[3-(7-Amino-closo-m-carboran-1-yl)propan-1-yl]thymidine” it was 58.2%; in that of “3-[3-(7-Ammonium-nido-m-carboran-1-yl)propan-1-yl]-thymidine”, 64.6%.
With “3-[4-(7-Amino-closo-m-carboran-1-yl)butan-1-yl]thymidine”, the Phosphorylation rate with L929 (Mus musculus) came out at 58%.
With “3-[4-(7-Ammonium-nido-m-carboran-1-yl)butan-1-yl]-thymidine”, the Phosphorylation rate in the series with L929 (Mus musculus) stood at 63.8%.
The same measure, in the same setting: in the case of “3-[5-(7-Amino-closo-m-carboran-1-yl)hexan-1-yl]thymidine” it was 14.2%.
Still for that read-out and setting: the figure for “3-[5-(7-Amino-closo-m-carboran-1-yl)pentan-1-yl]thymidine” is 45.1%; for “3-[5-(7-Ammonium-nido-m-carboran-1-yl)pentan-1-yl]thymidine” it is 50.7%.
Take “3-[6-(7-Ammonium-nido-m-carboran-1-yl)hexan-1-yl]-thymidine”: in the series with L929 (Mus musculus), the Phosphorylation rate is 45.4%.
Consider “3-[(closo-o-Caboran-1-yl)methyl]thymidine”, for which, in the series on L929 (Mus musculus), the Phosphorylation rate was found to be 9.6%.
For `C#CCn1c(=O)c(C)cn([C@H]2CC(O)[C@@H](CO)O2)c1=O` (single isomer, unassigned), in series [1], the Retention time stood at 11.79 min. For the same molecule, the Phosphorylation rate in the series on L929 came to 102%.
The like results for `Cc1cn([C@H]2C[C@H](O)[C@@H](CO)O2)c(=O)[nH]c1=O` [DOXRIBTIMINE] were, in that order, 8.72 min and 100%.
For `Cc1cn([C@H]2C[C@H](N=[N+]=[N-])[C@@H](CO)O2)c(=O)[nH]c1=O` [ZIDOVUDINE] the same measures were 12.22 min and 52%.
For the molecule N5-20H, the Phosphorylation rate with L929 (Mus musculus) stood at 41%.

The values above are taken from ChEMBL document CHEMBL1142668, “Synthesis and biological evaluation of neutral and zwitterionic 3-carboranyl thymidine analogues for boron neutron capture therapy” (J Med Chem, 2005).
